SENP8 block-1 = human SENP8 protease inhibitors, primary screen, biochemical, fluorescence, Nedd8 protein substrate, uHTS; Sentrin-specific protease 8 (Homo sapiens), Q96LD8; recombinant SENP8; inhibition, % at 20 µM; 0.64% of 360,000 active; in the data active means inhibition mostly above about 40%, no sharp cut-off; inactive means mostly below about 27%
Target sequence (Q96LD8 whole entry, looked up): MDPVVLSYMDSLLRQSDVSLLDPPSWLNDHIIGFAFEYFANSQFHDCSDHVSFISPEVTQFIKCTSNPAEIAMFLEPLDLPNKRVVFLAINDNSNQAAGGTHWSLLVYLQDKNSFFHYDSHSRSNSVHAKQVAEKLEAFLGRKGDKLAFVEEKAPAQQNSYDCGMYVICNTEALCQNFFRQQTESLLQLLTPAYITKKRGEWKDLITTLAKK
Apaf-1 inh = inhibitors of human Apaf-1 apoptosome, primary screen, biochemical, DEVD-Rh110 fluorescence, uHTS. reconstituted apoptosome caspase-3 activity. Apoptotic protease-activating factor 1 (Homo sapiens), O14727. inhibition, % at 20 µM. 0.71% of 330,000 active. AID 489030, 2010; active means inhibition of at least 40% at 20 µM
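Material: biochemical Apaf-1 apoptosome reconstitution. Medium: Hepes buffer, pH 7.5. Also added: cytochrome c activation, bis-DEVD rhodamine 110 substrate. Timing: 30 min compound preincubation, 50 min activation, room temperature. Measured by: rhodamine 110 fluorescence at Ex 480/Em 540 nm.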
SENP6 block = SENP6 protease inhibitors, primary screen, biochemical, luminescence, uHTS | Recombinant SENP6 catalytic domain, aminoluciferin luminescence | 1.8% of 330,000 active | inhibition, % at 10 µM | Sentrin-specific protease 6 (Homo sapiens), Q9GZR1 | AID 2599, 2010;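 active means inhibition above about 50% at the single tested dose, limit read from the data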
SENP8 block-2 = SENP8 protease inhibitors, primary screen, biochemical, luminescence; Sentrin-specific protease 8 (Homo sapiens), Q96LD8; purified SENP8, Z-RLRGG-aminoluciferin cleavage; inhibition, % at 10 µM; 1.2% of 330,000 active; AID 2540, 2010; in the data active means inhibition above about 50%
UBC13 polyUb = UBC13 polyubiquitin chain formation inhibitors, primary screen, biochemical, TR-FRET, uHTS; Ubiquitin-conjugating enzyme E2 N (Homo sapiens), P61088; inhibition, % at 20 µM; 0.47% of 330,000 active; in the data active means inhibition above about 45%, passing the limit was not always enough
Target sequence (P61088 whole entry, looked up): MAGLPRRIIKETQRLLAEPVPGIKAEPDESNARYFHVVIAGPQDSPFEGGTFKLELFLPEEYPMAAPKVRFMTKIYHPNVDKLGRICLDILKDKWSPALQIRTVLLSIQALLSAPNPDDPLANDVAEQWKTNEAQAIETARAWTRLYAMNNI
SENP7 inh = SENP7 protease inhibitors, primary screen, biochemical, luminescence, uHTS; recombinant SENP7, Z-RLRGG-aminoluciferin luminescence, 40 min; inhibition, % at 5 µM; 1.5% of 330,000 active;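 active means inhibition above about 50% at the single test dose, limit read from the data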
SENP8 confirm = SENP8 protease inhibitors, retest, confirmation, biochemical, luminescence, single concentration; Recombinant SENP8, Z-RLRGG-aminoluciferin luminescence, 60 min; inhibition, % at 12.5 µM; shares compounds with SENP7 inh; AID 488912, 2010; 40% of 6,200 active;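 active means mean inhibition across replicates above about 50%, limit read from the data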
SENP6 conf = SENP6 protease inhibitors, confirmation, biochemical, luminescence, single concentration; shares compounds with SENP7 inh; recombinant SENP6, Z-RLRGG-aminoluciferin luminescence; 58% of 6,200 active; inhibition, % at 12.5 µM
SENP7 conf = SENP7 protease inhibitors, retest, confirmation, biochemical, luminescence, single concentration; shares compounds with SENP7 inh; recombinant SENP7, Z-RLRGG-aminoluciferin luminescence, 40 min; inhibition, % at 12.5 µM; 69% of 6,200 active
Casp3 select = caspase-3 protease inhibitors, confirmation, selectivity assay for SENP inhibitor project, biochemical, single concentration | AID 488918, 2010 | shares compounds with SENP7 inh | inhibition, % at 12.5 µM | purified caspase-3, Z-DEVD-aminoluciferin luminescence, 60 min | 60% of 6,200 active;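 active means mean inhibition above about 50%, limit read from the data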
Target sequence (P42574 28-227 limits assumed): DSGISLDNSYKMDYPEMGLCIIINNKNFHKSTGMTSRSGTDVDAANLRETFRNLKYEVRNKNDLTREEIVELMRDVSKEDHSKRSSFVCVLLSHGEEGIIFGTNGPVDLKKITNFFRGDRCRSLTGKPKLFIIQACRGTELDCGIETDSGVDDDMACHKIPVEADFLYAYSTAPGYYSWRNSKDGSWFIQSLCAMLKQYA
Luc interf = interferes with luciferase luminescence in SENP counter-screen | shares compounds with SENP7 inh | 39% of 6,200 active | Pre-incubated SENP8/Z-RLRGG-aminoluciferin, luciferase luminescence interference | inhibition, % at 12.5 µM;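 active means mean inhibition above about 50% when retested at one dose, limit read from the data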
Each line names hits and unclear results; the compound was inactive in the other large screens (follow-up assays come after a bar, where shown). Only some compounds are listed: those with a hit (about 3% of all), similar ones and a draw of the others.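 How the source made its calls, unless noted: active means mean inhibition above about 50% in the one-dose retest (limit read from the data); inactive means the rest.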

O=C(NNC(=O)c1c(O)c2ccccc2[nH]c1=O)c1ccccc1Br	none
COc1ccc(-c2cn3c(n2)CCC3)cc1	none
O=C1CC(N2CCN(Cc3ccc4c(c3)OCO4)CC2)C(=O)N1c1ccccc1 (centres undefined)	SENP7 inh 62 | SENP8 confirm inactive | SENP6 conf inactive | SENP7 conf inactive | Casp3 select inactive | Luc interf inactive
Cc1cc(C(=O)Nc2ccc(Cl)cc2)c(C)n1-c1ccccc1	SENP6 block 93, SENP8 block-2 89, SENP7 inh 91 | SENP8 confirm 91 | SENP6 conf 98 | SENP7 conf 102 | Casp3 select 88 | Luc interf inactive
Brc1ccccc1-c1nc2c3ccccc3ncn2n1	SENP6 block 91, SENP8 block-2 77 | SENP8 confirm inactive | SENP6 conf inactive | SENP7 conf 68 | Casp3 select inactive | Luc interf 56
COc1ccc(-c2noc(-c3ccc4c(c3)OCO4)n2)cc1	SENP7 inh 73 | SENP8 confirm inactive | SENP6 conf inactive | SENP7 conf inactive | Casp3 select 61 | Luc interf inactive
Cc1ccc(NC(=O)c2cc(C)n(-c3cccc(C)c3)c2C)cc1	none
Cc1ccc(-n2ncc3c(N4CCCC(C)C4)ncnc32)c(C)c1 (centres undefined)	none
Brc1ccc(/C=N/Nc2ccc3ccccc3n2)cc1	SENP6 block 78.0, SENP8 block-2 62.3, SENP7 inh 58.6 | SENP8 confirm inactive | SENP6 conf inactive | SENP7 conf inactive | Casp3 select inactive | Luc interf inactive
Cc1occc1C(=O)Nc1cccc2ccccc12	SENP6 block 96.3, SENP8 block-2 91.1, SENP7 inh 95.0 | SENP8 confirm inactive | SENP6 conf 95.5 | SENP7 conf 101.6 | Casp3 select 91.4 | Luc interf 93.5
N/C(=N\OC(=O)COc1cc(Cl)c(Cl)cc1Cl)c1ccccn1	SENP6 block 78.8, SENP8 block-2 57.8, SENP7 inh 77.0 | SENP8 confirm inactive | SENP6 conf 54.7 | SENP7 conf inactive | Casp3 select 52.3 | Luc interf inactive
COc1ccc(/C=N/Nc2nc(C(=O)O)cs2)cc1	SENP6 block 92.9, SENP8 block-2 95.7, SENP7 inh 96.5 | SENP8 confirm 97.1 | SENP6 conf 97.6 | SENP7 conf 102.1 | Casp3 select 63.2 | Luc interf 97.6
CCC(=O)N1CCCN(S(=O)(=O)c2ccc(C)cc2)C1c1ccc(OC)cc1 (centres undefined)	none
O=C(c1ccc2c(Cl)c3c(nc2c1)CCCC3)N1CCN(c2ccc(F)cc2)CC1	none
CCOc1ccc(/C=N/Nc2nc(C)cs2)c(O)c1	none
Cc1ccc(S(=O)(=O)Nc2ccc3c(c2)C(=O)N([C@@H](C)CO)C[C@@H](C)[C@@H](CN(C)C(=O)NC(C)C)OCCCC[C@H](C)O3)cc1	none (no result: Apaf-1 inh, SENP6 block, SENP8 block-2, UBC13 polyUb, SENP7 inh)
Cc1cccc(C)c1OCC(=O)Nc1cccc(C(=O)O)c1	SENP6 block 68.7, SENP7 inh 53.4 | SENP8 confirm 65.1 | SENP6 conf 63.7 | SENP7 conf 88.2 | Casp3 select inactive | Luc interf 73.8
COc1ccc(CCNC(=O)CCn2c(SCC(=O)N3CCCC3)nc3ccccc3c2=O)cc1OC	SENP6 block 70 | SENP8 confirm inactive | SENP6 conf inactive | SENP7 conf inactive | Casp3 select inactive | Luc interf inactive
c1ccc(-c2cn3ccccc3n2)cc1	none (no result: Apaf-1 inh, SENP6 block, SENP8 block-2, UBC13 polyUb, SENP7 inh)
Cc1[nH]nc(SCC(=O)N2CCCCCC2)c1[N+](=O)[O-]	SENP8 block-2 52.2 | SENP8 confirm 97.9 | SENP6 conf 99.9 | SENP7 conf 102.9 | Casp3 select 98.9 | Luc interf 88.5
COc1ccc(Nc2nnc(SCC(=O)N3CC(=O)Nc4ccccc43)s2)cc1	none
Cc1cc2nn(-c3ccccc3)nc2cc1NC(=O)c1cccs1	none
CC(=O)Nc1ccc2sccc2c1	none
O=C(NC1CC2CCC(C1)N2Cc1ccccc1)c1ccccc1Cl (centres undefined)	none
COc1cccc(-c2nc(-c3ccncc3)no2)c1	SENP6 block 77.5, SENP8 block-2 69.7, SENP7 inh 80.3 | SENP8 confirm 72.9 | SENP6 conf 77.8 | SENP7 conf 94.2 | Casp3 select 86.4 | Luc interf 61.4
CCCn1c(C)cc(/C=C(\C#N)C(=O)OCC(=O)N(CC)c2c(N)n(Cc3ccccc3)c(=O)[nH]c2=O)c1C	none (no result: Apaf-1 inh, SENP6 block, SENP8 block-2, UBC13 polyUb, SENP7 inh)
c1ccc(N2CC3CCc4ccccc4C3=N2)cc1 (centres undefined)	SENP6 block 57, SENP7 inh 59 | SENP8 confirm inactive | SENP6 conf 51 | SENP7 conf 72 | Casp3 select inactive | Luc interf inactive
O=c1c2cc(-c3ccccc3)sc2nc2n1CCC2	SENP6 block 75, SENP8 block-2 69, SENP7 inh 72 (no result: SENP8 block-1) | SENP8 confirm inactive | SENP6 conf 69 | SENP7 conf 92 | Casp3 select inactive | Luc interf inactive
CCCSc1ccc2nc(-c3ccccc3)cn2c1	SENP6 block 96.3, SENP8 block-2 95.8, SENP7 inh 98.4 | SENP8 confirm 98.3 | SENP6 conf 98.8 | SENP7 conf 102.2 | Casp3 select 97.0 | Luc interf 92.8
Fc1ccc(C2=Nc3cccc4cccc(c34)N2)cc1	none
CC(=O)c1ccc(OC2(C)CCN(Cc3ccc(C)cc3)C2)cc1 (centres undefined)	none (no result: Apaf-1 inh, SENP6 block, SENP8 block-2, UBC13 polyUb, SENP7 inh)
CC1CCN(c2ccc(NC(=O)c3ccc(Br)o3)cc2)CC1	SENP6 block 81, SENP8 block-2 56, SENP7 inh 88 | SENP8 confirm inactive | SENP6 conf inactive | SENP7 conf inactive | Casp3 select inactive | Luc interf inactive
CC(C)C[C@H]1CNC(=O)C(=O)N1C[C@@H]1CCCN1C[C@H](CC(C)C)N1C[C@H](Cc2ccccc2)N(CCc2ccccc2)C(=O)C1=O	none (no result: Apaf-1 inh, SENP6 block, SENP8 block-2, UBC13 polyUb, SENP7 inh)
CCCN(C(=O)C1CCCN(c2ncnc3c2nc2n3CCCCC2)C1)c1ccc(F)cc1 (centres undefined)	none

From PubChem BioAssay
